How the values were obtained:
Assay type in all cases: functional
Mus musculus [1] = assay: Evaluation of hypothermia (after 1h) resulting from iv administration of compound at dose 100 mg/kg
Method in brief: (§1)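 Male ICR mice (22-30 g), housed in the laboratory 24 h before treatment; ambient 21-24 °C recorded. Rectal temperature was taken by thermistor probe (inserted 25 mm) just before iv injection of vehicle or drug (0.1 mL/10 g), then at 10-min intervals to 60 min. Value is the pre-injection minus 60-min temperature difference. At least six mice per dose.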

Mus musculus [2] = assay: Evaluation of spontaneous activity administered by iv route in mice
Method in brief: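 Male ICR mice (22-30 g), housed 24 h before treatment. Given vehicle or drug iv (0.1 mL/10 g), then immediately placed singly in photocell activity chambers; beam interruptions counted for 10 min. Counts expressed as percent of vehicle control. ED50 (mg/kg) with 95% confidence limits by Litchfield-Wilcoxon method. At least six mice per dose.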

Mus musculus [3] = assay: Evaluation of hypothermia (after 1h) resulting from iv administration of compound at dose 60 mg/kg; method in brief: as §1
Mus musculus [4] = assay: Evaluation of hypothermia (after 1h) resulting from iv administration of compound at dose 30 mg/kg; method in brief: as §1
Mus musculus [5] = assay: Evaluation of hypothermia (after 1h) resulting from iv administration of compound at dose 40 mg/kg; method in brief: as §1
Mus musculus [6] = assay: Evaluation of hypothermia (after 1h) resulting from iv administration of compound at dose 20 mg/kg; method in brief: as §1
Mus musculus [7] = assay: Evaluation of hypothermia (after 1h) resulting from iv administration of compound at dose 10 mg/kg; method in brief: as §1
Mus musculus [8] = assay: Evaluation of hypothermia (after 1h) resulting from iv administration of compound at dose 5 mg/kg; method in brief: as §1

Compound | Hypothermic effect (Mus musculus [1]) | ED50 (Mus musculus [2]) [mg/kg] | Hypothermic effect (Mus musculus [3]) | Hypothermic effect (Mus musculus [4]) | Hypothermic effect (Mus musculus [5]) | Hypothermic effect (Mus musculus [6]) | Hypothermic effect (Mus musculus [7]) | Hypothermic effect (Mus musculus [8])
CCCCCc1cc(O)c2c(c1)OC(C)(C)[C@@H]1CC=C(c3ccccc3)CC21 (stereo partly drawn) | 2.2 | 67 | 0.3 | 1.6 | – | – | – | –
CCCCCc1cc(O)c2c(c1)OC(C)(C)[C@@H]1CC=C(C(C)O)CC21 (stereo partly drawn) | – | 27 | – | 0.8 | 1.3 | 0 | – | –
CCCCCc1cc(O)c2c(c1)OC(C)(C)[C@@H]1CC=C(CCCC)CC21 (stereo partly drawn) | – | 32 | 5 | 4.3 | – | – | 0.3 | –
CCCCCc1cc(O)c2c(c1)OC(C)(C)[C@@H]1CC=C(C(O)CC)CC21 (stereo partly drawn) | – | 39 | 1.3 | -0.2 | – | – | 0.4 | –
CCCCCc1cc(O)c2c(c1)OC(C)(C)[C@@H]1CC=C(C(C)C)CC21 (stereo partly drawn) | – | 26 | 1.3 | 0.8 | – | 1.2 | – | –
CCCCCc1cc(O)c2c(c1)OC(C)(C)[C@@H]1CC=C(Cc3ccccc3)CC21 (stereo partly drawn) | – | 32 | 1.5 | 1.1 | – | 0.9 | 1.3 | –
CCCCCc1cc(O)c2c(c1)OC(C)(C)[C@@H]1CC=C(CCc3ccccc3)CC21 (stereo partly drawn) | – | 43 | 0.9 | 0.3 | 0.3 | – | – | –
CCCCCc1cc(O)c2c(c1)OC(C)(C)[C@@H]1CC=C(C)CC21 (stereo partly drawn) | – | 7.1 | – | – | – | 3.4 | 1 | 0.9

Source: ChEMBL document CHEMBL1122641, “Synthesis and pharmacological activity of some 9-substituted delta 8-tetrahydrocannabinol analogues” (1984)
